Results taken from ChEMBL document CHEMBL1138007, “Examining the correlations between GSK-3 inhibitory properties and anti-convulsant efficacy of valproate and valproate-related compounds” (Bioorg Med Chem Lett, 2004).
The source made the active and inactive calls. The calls are words filed in the database; no cut-off is given here.

Tests used:
[1] = biological target: Glycogen synthase kinase-3 alpha (Homo sapiens) (UniProt P49840); assay: Inhibitory activity against Glycogen synthase kinase-3 alpha, expressed as percent control; set-up: concentration or dose not given beside the values
Chain of Glycogen synthase kinase-3 alpha (Homo sapiens) (P49840 2-483 limits assumed): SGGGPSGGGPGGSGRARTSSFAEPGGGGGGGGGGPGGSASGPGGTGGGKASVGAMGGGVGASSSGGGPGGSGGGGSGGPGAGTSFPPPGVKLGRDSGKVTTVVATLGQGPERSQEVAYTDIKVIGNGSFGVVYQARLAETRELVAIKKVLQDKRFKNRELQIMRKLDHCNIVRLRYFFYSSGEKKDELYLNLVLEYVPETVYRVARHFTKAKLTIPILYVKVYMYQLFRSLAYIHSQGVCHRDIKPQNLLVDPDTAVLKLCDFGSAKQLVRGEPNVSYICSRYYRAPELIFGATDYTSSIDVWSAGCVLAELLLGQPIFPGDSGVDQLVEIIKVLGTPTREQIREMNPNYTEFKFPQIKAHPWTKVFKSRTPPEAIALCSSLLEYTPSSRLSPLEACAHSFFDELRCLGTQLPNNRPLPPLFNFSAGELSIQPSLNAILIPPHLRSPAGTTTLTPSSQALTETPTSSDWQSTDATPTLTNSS
How it was run: (§1)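 Recombinant GSK-3α or β, preincubated with compound (0-4 mM), then given phospho-glycogen synthase peptide-2 substrate and [γ-³²P]-ATP plus unlabelled ATP. Buffer: 20 mM MOPS, 0.25 mM Mg acetate, 5 mM MgCl₂, 5 mM β-glycerophosphate, 1 mM EGTA, 0.25 mM Na₃VO₄, 0.25 mM DTT. Reaction ran 30 min at 30 °C, then was spotted on phosphocellulose, acid-washed and scintillation-counted. Background-subtracted counts were normalized to uninhibited activity.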

[2] = Inhibitory activity against Glycogen synthase kinase-3 beta, expressed as percent control; set-up: concentration or dose not given beside the values; how it was run: as §1
[3] = Anti-convulsant activity in experimental animal model; ++ = relative to valproate; format: functional
[4] = Anti-convulsant activity in experimental animal model; +++ = more effective; format: functional
[5] = Inhibitory activity (20 mM) against Glycogen synthase kinase-3 beta, expressed as percent control; set-up: scale not given: the % may be the effect or the level left
[6] = Inhibitory activity (0.5 mM) against Glycogen synthase kinase-3 beta, expressed as percent control; set-up: scale not given: the % may be the effect or the level left; how it was run: as §1
[7] = biological target: Glycogen synthase kinase-3 alpha (Homo sapiens) (UniProt P49840); assay: Inhibitory activity (0.5 mM) against Glycogen synthase kinase-3 alpha, expressed as percent control; set-up: scale not given: the % may be the effect or the level left; how it was run: as §1
[8] = Anti-convulsant activity in experimental animal model; + = less effective; format: functional
[9] = biological target: Glycogen synthase kinase-3 alpha (Homo sapiens) (UniProt P49840); assay: Inhibitory activity (4 mM) against Glycogen synthase kinase-3 alpha, expressed as percent control; set-up: scale not given: the % may be the effect or the level left; how it was run: as §1
[10] = Inhibitory activity (4 mM) against Glycogen synthase kinase-3 beta, expressed as percent control; set-up: scale not given: the % may be the effect or the level left; conditions: in the assay text read “(0.5 mM)” for “(4 mM)”; how it was run: as §1

Row | SMILES | Control [1] [%] | Control [2] [%] | also measured
1 | C=CCC(CCC)C(=O)OC (stereo not given) | 99.9 | 123 | –
2 | CC/C=C(\CCC)C(=O)O | 100 | 91.3 | Activity [3]: Active
3 | CCCC(CCC)C(N)=O | 96.6 | 83.9 | Activity [4]: Active
4 | CCCC(CCC)C(=O)OC | 104 | 81.8 | –
5 | O=C1NC(=O)C(c2ccccc2[N+](=O)[O-])=C1Nc1ccc(O)c(Cl)c1 | – | – | Control [5]: 4.6%
6 | CCCC(CCC)C(=O)O | 80.4 | 35.5 | Activity [3]: Active
7 | CCCC(C)(CCC)C(=O)O | 67.4 | 24.8 | Activity [4]: Active
8 | CCCC(C)(CCC)C(=O)OC | 99.7 | 122 | –
9 | CCCC(CCC)C(=O)NO | 54.2 | 49.1 | Activity [4]: Active
10 | C=CCC(CCC)C(=O)OC(C)C (stereo not given) | 87.9 | 110 | –
11 | CCC(CC)C(=O)O | – | – | Control [6]: 56.1%; Control [7]: 88.3%; Activity [8]: Weak activity; Control [9]: 0.5%; Control [10]: 56.1%
12 | C=CCC(CCC)C(=O)O (stereo not given) | 99.2 | 57.7 | Activity [4]: Active
13 | CC/C=C(\CCC)C(=O)OC | 61.3 | 33.3 | –
14 | [Cl-].[Li+] | – | – | Control [5]: 19.5%
